IEC-6 tox – counter-screen for KLF5 inhibitors: cytotoxicity in IEC-6 cells; IEC-6 cytotoxicity, luminescence viability; inhibition, % at 5 µM; 290,000 tested, 0.78% active; AID 1825; in the data active means inhibition above about 22%
Ba/F3 V617F tox – lowers viability of Ba/F3 cells expressing EpoR and JAK2V617F | ATP luminescence | inhibition, % at 5.6 µM | 220,000 tested, 1.1% active;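 active means inhibition above the campaign mean plus 3 SD over all tested compounds, cut at about 24% in these data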;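 further: cytokine-independent growth of Ba/F3 cells driven by EpoR plus mutant JAK2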
MT stabilizer – stabilizes microtubules in HeLa cells; HeLa tubulin immunostaining HCS, 24 h; share of cells brighter than vehicle mean+2SD; 200,000 tested, 0.83% active; % tubulin-high responders, % at 10 µM;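 active means plate Z-score above 3 for both tubulin-high and condensed-nucleus cell shares, with cell loss under 80%, at 10 µM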;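 further: anti alpha tubulin signal scored within the nucleus-defined area of each cell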
APP transl inh – APP translation inhibition. SH-SY5Y APP 5'UTR-luciferase reporter, luminescence. inhibition, % at 2 µM. 190,000 tested, 0.82% active;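 active means inhibition above a set limit, derived from the sample mean plus 3 SD, cut at about 45% in these data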
bCat nuc transl – modulators of beta-catenin nuclear translocation; HeLa beta-catenin nuclear translocation, immunofluorescence imaging; nuclear translocation activity, % at 5 µM; 190,000 tested, 0.3% active; AID 1665;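 active means nuclear translocation activity above 50% at 5 µM, with a well cell count of 50 or more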;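 further: per-cell ratio of nuclear to cytoplasmic median beta-catenin stain intensity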
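Test system: human HeLa cells, endogenous beta-catenin. Times: 24 h compound exposure, 37°C. Measured by: beta-catenin immunofluorescence imaging with DAPI.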
BaF3 tox – reduces parental Ba/F3 cell viability, JAK2V617F counter-screen; 220,000 tested, 1.1% active; CellTiter-Glo ATP luminescence; inhibition, % at 5.6 µM;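 active means inhibition above a per-campaign cutoff, the mean inhibition of all tested compounds plus 3 SD, cut at about 27% in these data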
Numbers stand for hits; . = inactive; / = no result shown. This is a sample that favours compounds with a hit; in the whole collection about 2.2% have one here.

SMILES | IEC-6 tox | Ba/F3 V617F tox | MT stabilizer | APP transl inh | bCat nuc transl | BaF3 tox
Cc1cc(C(=O)COc2cccnc2[N+](=O)[O-])c(C)n1Cc1cccs1 | . | . | . | . | . | .
O=C(COc1ccc(S(=O)(=O)NC2CCCCC2)cc1)NC1CCCC1 | . | . | . | . | . | .
Cc1cc(NC(c2cccnc2)c2ccc3cccnc3c2O)no1 (stereo not given) | . | . | . | 54.5 | . | .
Cc1ccc(C(=O)NNC(=O)CCC(=O)NCc2ccccc2)cc1Br | . | / | / | / | / | /
COc1cccc(/C=C/C(=O)c2ccc(NC3=NCCCS3)cc2)c1 | . | . | 16 | . | . | .
CCOC(=O)c1cnc(SC)nc1Oc1cccc(NS(=O)(=O)c2ccc(Cl)cc2)c1 | . | . | 32 | . | . | .
CCc1ccc(/C=N/NC(=O)c2cc(C3CC3)nc3ccc(Br)cc23)s1 | . | . | 20.0 | 71.8 | . | .
O=C1C(C=NCc2ccncc2)=C(O)c2ccccc21 | . | . | . | . | . | .
CCN(CC1COc2ccccc2O1)C(=S)Nc1ccc(F)cc1 (stereo not given) | . | 34 | . | . | . | 31
Cc1c(C(C)C)c(=O)n(-c2ccc(S(=O)(=O)N3CCOCC3)cc2)n1C | . | . | . | . | . | .
CCc1ccc(N(CC)C(=O)c2cn(C)c(=O)c3ccccc23)cc1 | . | / | / | / | / | /
COc1ccc2c(Cl)c(C(=O)N/N=C/c3ccc4c(c3)OCO4)sc2c1 | . | . | . | . | . | .
COCCNc1nc(N)c([N+](=O)[O-])c(NC2CCCCC2)n1 | . | / | / | / | / | /
Cc1ccc(C(=O)NNC(=O)C2CCN(c3ncccn3)CC2)cc1 | . | / | / | / | / | /
Nc1ccc(C(=O)N2CCCC2)cc1 | . | . | . | . | . | .
Cn1cc(C(=O)N/N=C/C(Br)=C/c2ccccc2)ccc1=O | . | . | . | 85 | . | .
CC1(C)CC(=O)C(CC2=C(O)CC(C)(C)CC2=O)C(=O)C1 | . | . | . | 53 | . | .
CCOc1ccc(-c2cc(CCCC(=O)N3CCN(c4ccc(OC)cc4)CC3)no2)cc1 | . | . | . | . | . | .
CCCCNC(=O)c1ccc(N2CCOCC2)c(NS(=O)(=O)c2ccc(OC)cc2)c1 | . | . | . | . | . | .
CCCCCCCCCCOC(=O)C[N+](C)(C)C/C=C(/C)Cl | . | 66.8 | . | . | / | 59.1
CCOc1ccc(/C=C2\C(=O)c3ccccc3OC2c2ccccc2)cc1 (stereo not given) | . | . | 36 | . | / | .
CC(C(=O)Nc1ccccc1-c1ccccc1)N(C)Cc1nc2ccccc2c(=O)[nH]1 (stereo not given) | . | . | 23.7 | . | . | .
COc1cccc(C(=O)N/N=C/C(Br)=C/c2ccccc2)c1 | . | . | 23 | . | 60 | .
Cc1nn(-c2ccc(Cl)cc2)c(=O)c2ccccc12 | . | . | . | . | . | .
COc1ccc(C(=O)Nc2cnn(Cc3ccc(Cl)cc3)c2)cc1OC | . | 34.7 | . | . | / | 36.4
SMILES | IEC-6 tox | Ba/F3 V617F tox | MT stabilizer | APP transl inh | bCat nuc transl | BaF3 tox
COc1ccccc1NC(=O)/C=C/c1ccc2c(c1)OCO2 | . | . | 19.3 | . | . | .
Cc1nc2c3cc(F)ccc3n(Cc3ccccc3)c2s1 | . | . | 28 | . | . | .
CC(=O)Cc1nsc(NC(=O)c2ccc(-c3ccccc3Cl)o2)n1 | . | . | 24.4 | . | . | .
Cc1cc(C)c2c(n1)SCC(=O)N2CC(=O)Nc1ccc(F)cc1 | . | / | / | / | / | /
O=C1c2cccc3c([N+](=O)[O-])ccc(c23)C(=O)N1c1ccc(Cl)cn1 | . | . | . | 77.8 | . | .
COc1ccc(NC(=O)N2CCCC2C(=O)NCCc2ccccc2)cc1 (stereo not given) | . | / | / | / | / | /
CC(C)n1cc(/C=C2\NC(=O)N(c3cccc(Cl)c3)C2=O)c2ccccc21 | . | . | 22.0 | . | / | .
O=C(Nc1ccnn1C1CCN(C(=O)Cc2ccccc2F)CC1)C1CC1 | . | / | / | / | / | /
O=C(CN1CCN(CC(=O)Nc2ccccc2Cc2ccccc2)CC1)Nc1ccccc1Cl | . | / | / | / | / | /
CC(=O)C1=NN(c2ccccc2)C(c2cccs2)N1c1ccccc1 (stereo not given) | . | . | . | . | / | 43
COc1ccc(S(=O)(=O)Nc2cccc(-c3ccc4nncn4n3)c2)cc1F | 59.4 | 80.7 | 29.8 | 62.7 | . | 79.1
COc1cc(C(=O)OCC(=O)N2CC(C)OC(C)C2)cc(OC)c1OC (stereo not given) | . | / | / | / | / | /
CN(c1ccccc1)S(=O)(=O)c1ccc(Cl)c(C(=O)Nc2ccc(-c3nc4ccccc4[nH]3)cc2)c1 | . | . | 17.2 | . | . | .
Cc1ccc(S(=O)(=O)N(CC(=O)N=Nc2c(O)[nH]c3ccccc23)c2cccc(C)c2)cc1 | . | . | 19.5 | . | 63.6 | .
COC(=O)c1ccc(OCCOc2ccc(C(=O)OC)cc2)cc1 | . | . | . | . | . | .
CC(=O)Nc1ccc(NCC(=O)c2ccccc2)cc1 | . | / | / | / | / | /
O=C(O)c1cccc(-n2cnnn2)c1 | . | . | . | . | . | .
CC(Oc1cc2oc(=O)c3c(c2cc1Cl)CCC3)C(=O)NCc1ccccn1 (stereo not given) | . | / | / | / | / | /
Oc1ccc(Nc2nc3ccccc3nc2Nc2ccc(O)cc2)cc1 | . | 93 | . | 87 | / | 100
COc1ccccc1CNC(=O)c1ccc(CS(=O)(=O)c2ccc(C)cc2)o1 | . | / | / | / | / | /
COc1cc(C2CC(=O)c3cnc(N4CCN(Cc5ccccc5)CC4)nc3C2)cc(OC)c1OC (stereo not given) | . | . | 43 | . | 83 | .
O=C(O)c1ccc(NC(=O)c2cccc(S(=O)(=O)Nc3ccc(C(=O)O)cc3)c2)cc1 | . | / | / | / | / | /
CC1CCC(C(C)C)C(OC(=O)Cn2c(-c3ccc(Br)cc3)[n+](C)c3ccccc32)C1 (stereo not given) | . | 101 | . | . | . | 87
COc1cccc(C2CC(=O)Nc3cc4c(cc32)CCC4)c1 (stereo not given) | 46.5 | 37.9 | 16.6 | 56.7 | . | 45.0
COc1ccc(NC(=O)c2cc(-c3ccccc3OC)on2)cc1 | . | . | 51 | 74 | 145 | .
SMILES | IEC-6 tox | Ba/F3 V617F tox | MT stabilizer | APP transl inh | bCat nuc transl | BaF3 tox
Oc1ccc(/C=N/Nc2ccnc3cc(Cl)ccc23)c(O)c1O | . | / | / | / | / | /
C=CCNC(=S)/N=c1/ccccn1C | . | . | / | / | . | .
CCOC(=O)C1CCCN(C2=NC(=O)/C(=C/c3ccc(N(C)C)cc3)S2)C1 (stereo not given) | . | / | / | / | / | /
CCN(CC)CCCN(C(=O)c1ccc(OC)cc1)c1nc(-c2ccc(OC)cc2)cs1 | . | / | / | / | / | /
Cc1ccc(OCC(=O)N/N=C\c2c(C)n(C)c3ccccc23)c([N+](=O)[O-])c1 | . | . | 47 | . | . | .
Cc1ccc(NC(=O)c2ccccc2[N+](=O)[O-])nc1 | . | . | . | . | . | .
CCn1c2ccccc2c2cc(/C=N/NC(=O)c3ccncc3)ccc21 | . | . | 13 | . | . | .
O=S1(=O)[C@H]2C[C@@H]3C=C[C@@]2(CN1Cc1cccc(F)c1)O3 | . | / | / | / | / | /
Cc1oc2c(C)c3oc(=O)c(CCC(=O)NCCCn4ccnc4)c(C)c3cc2c1C | . | / | / | / | / | /

Screens: PubChem, several laboratories
